“And” between values parts separate entries of the source, which are not always exact repeats. Equal entries are not always repeated. The source made the active and inactive calls.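 Rule for the calls: active = mean inhibition at 10 µM of 50% or more; inactive = mean inhibition at 10 µM below 50%.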

The values below come from PubChem BioAssay AID623962 (The Scripps Research Institute Molecular Screening Center, 2012).

For the experiment, the system named is Huh-7.5 HCV Rluc replicon, luciferase luminescence, 72 h. The experiment in a line: HCV RNA replication inhibitors in Huh-7.5 cells – cell-based, luminescence, Renilla luciferase replicon, orthogonal assay for HCV NS3 helicase inhibitor project, late-stage follow-up (AID 623962). Conditions: at 10 µM; active compounds read high. In outline: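 Dosing: one concentration, 10 µM in 0.5% DMSO / Assay system: Huh-7.5 HCV Renilla luciferase replicon cells / Benchmarks: DMSO-treated cells as uninhibited reference / Signal: Renilla luciferase luminescence of lysed cells / Schedule: cell attachment 4-5 h, then compound exposure 72 h, 37 °C, 5% CO2 / Read-out basis: % replication inhibition versus DMSO-treated cells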
The inhibition is the drop in the measured response relative to a control, in per cent. Consider `Cc1ccc2nc(-c3ccc4nc(-c5ccc(NC(=O)c6ccc7nc(-c8ccc(N)cc8)sc7c6)cc5)sc4c3)sc2c1S(=O)(=O)O`, for which the inhibition was 37% (inactive).

For the compound `Cc1cc(C(O)(c2ccc(Nc3ccccc3)cc2)c2ccc(Nc3ccc(S(=O)(=O)O)cc3)cc2)ccc1N` (configuration not stated), the inhibition is 23% (inactive). In the case of `Cc1ccc2nc(-c3ccc4nc(-c5ccc(NC(=O)c6cccc(C(F)(F)F)c6F)cc5)sc4c3)sc2c1S(=O)(=O)O` it was 48% (inactive); in that of `Cc1ccc2nc(-c3ccc4nc(-c5ccc(NC(=O)c6ccc(N)cc6)cc5)sc4c3)sc2c1S(=O)(=O)O`, 33% (inactive); in that of `COc1cccc2c(=O)c3cc(Cl)cc(C(=O)Nc4cc(Cl)ccn4)c3[nH]c12`, 73%.

`Cc1ccc2nc(-c3ccc4nc(-c5ccc(NC(=O)c6ccc(C(F)(F)F)c(F)c6)cc5)sc4c3)sc2c1S(=O)(=O)O`: the inhibition is 48% (inactive). Take `Cc1ccc2c(sc(-c3ccc4c(c3)sc(-c3ccc5c(c3)sc(-c3ccc(N(C)C)cc3)[n+]5C)[n+]4C)[n+]2C)c1S(=O)(=O)O` (tested in a mixture with another compound): the inhibition is -16% (inactive). To `Cc1ccc2nc(-c3ccc(NC(=O)c4ccc(NC(=O)c5ccccc5)cc4)cc3)sc2c1S(=O)(=O)O` belongs 19% (inactive). To `Cc1ccc2nc(-c3ccc4nc(-c5ccc(NC(=O)c6cccc(Cl)c6)cc5)sc4c3)sc2c1S(=O)(=O)O` belongs 54%; to `CC(=O)Nc1ccc(-c2nc3ccc(-c4nc5ccc(C)c(S(=O)(=O)O)c5s4)cc3s2)cc1`, 26% (inactive); to `Cc1ccc2nc(-c3ccc(NC(=O)c4ccc(NC(=O)OCC5c6ccccc6-c6ccccc65)cc4)cc3)sc2c1S(=O)(=O)O`, 31% (inactive). In the case of `COc1ccc2sc(NC(=O)c3ccc4ncsc4c3)nc2c1` it was 60%; in that of `Cc1ccc2nc(-c3ccc4nc(-c5ccc(NC(=O)c6ccc(C(C)(C)C)cc6)cc5)sc4c3)sc2c1S(=O)(=O)O`, 51%. On to `Cc1ccc2nc(-c3ccc4nc(-c5ccc(NC(=O)c6c(F)cccc6C(F)(F)F)cc5)sc4c3)sc2c1S(=O)(=O)O`, for which the inhibition is 55%. In the case of `Cc1ccc2nc(-c3ccc4nc(-c5ccc(NC(=O)c6ccc(Br)cc6)cc5)sc4c3)sc2c1S(=O)(=O)O` it was 7% (inactive).

Regarding `COC(=O)c1ccc(C(=O)Nc2ccc(-c3nc4ccc(-c5nc6ccc(C)c(S(=O)(=O)O)c6s5)cc4s3)cc2)cc1`, the inhibition is 40% (inactive). On to `Cc1ccc2nc(-c3ccc4nc(-c5ccc(NC(=O)Nc6ccc(Cl)cc6)cc5)sc4c3)sc2c1S(=O)(=O)O`, for which the inhibition was 35% (inactive). In the case of `O=C(CCCCCCC(=O)Nc1ccc(-c2nc3ccccc3[nH]2)cc1)Nc1ccc(-c2nc3ccccc3[nH]2)cc1` it was 96%; in that of `Cc1ccc2nc(-c3ccc(NC(=S)Nc4ccccc4Br)cc3)sc2c1`, 80%.

Turning to `Cc1ccc2nc(-c3ccc4nc(-c5ccc(NC(=O)c6ccc(N(C)C)cc6)cc5)sc4c3)sc2c1S(=O)(=O)O`, the inhibition was 22% (inactive). For `Cc1ccc2nc(-c3ccc4nc(-c5ccc6nc(-c7ccc8nc(-c9ccc(N)cc9)sc8c7)sc6c5)sc4c3)sc2c1S(=O)(=O)O`, the inhibition is 0% (inactive) and 45% (inactive). In the case of `COc1ccc(C(=O)Nc2ccc(-c3nc4ccc(-c5nc6ccc(C)c(S(=O)(=O)O)c6s5)cc4s3)cc2)cc1` it was 64%; in that of `COc1ccc(S(=O)(=O)Nc2ccc(-c3nc4ccc(-c5nc6ccc(C)c(S(=O)(=O)O)c6s5)cc4s3)cc2)cc1`, 44% (inactive); in that of `COc1ccc(NC(=O)Nc2ccc(-c3nc4ccc(-c5nc6ccc(C)c(S(=O)(=O)O)c6s5)cc4s3)cc2)cc1`, 21% (inactive). To `Cc1ccc2nc(-c3ccc4nc(-c5ccc(NC(=O)c6cccc7ccccc67)cc5)sc4c3)sc2c1S(=O)(=O)O` belongs -9% (inactive); to `Cc1ccc2nc(-c3ccc4nc(-c5ccc(NC(=O)c6ccc7ncoc7c6)cc5)sc4c3)sc2c1S(=O)(=O)O`, 15% (inactive); to `CS(=O)(=O)c1ccc2nc(NC(=O)c3ccc4ncsc4c3)sc2c1`, 55%. To `Cc1ccc2nc(-c3ccc4nc(-c5ccc(NC(=O)c6cccc(C(F)(F)F)c6)cc5)sc4c3)sc2c1S(=O)(=O)O` belongs 41% (inactive). Consider `Cc1ccc2nc(-c3ccc(NC(=O)c4ccc(N)cc4)cc3)sc2c1S(=O)(=O)O`, for which the inhibition is 21% (inactive). Turning to `Cc1ccc2nc(-c3ccc4nc(-c5ccc(N(C)C(=O)c6ccc7ccccc7c6)cc5)sc4c3)sc2c1S(=O)(=O)O`, the inhibition is 24% (inactive). Take `Cc1ccc2nc(-c3ccc4nc(-c5ccc(NC(=O)c6ccccc6C(F)(F)F)cc5)sc4c3)sc2c1S(=O)(=O)O`: the inhibition is 0% (inactive). In the case of `O=C(Nc1nc2ccc(Br)cc2s1)c1ccc2ncsc2c1` it was 25% (inactive); in that of `CCOc1ccc2nc(NC(=O)c3ccc4ncsc4c3)sc2c1`, 99%. To `Cc1ccc2nc(-c3ccc(NC(=O)c4ccc(NC(=O)c5ccc(C(F)(F)F)cc5)cc4)cc3)sc2c1S(=O)(=O)O` belongs 4% (inactive). On to `Cc1ccc2nc(-c3ccc4nc(-c5ccc(NC(=S)Nc6ccccc6)cc5)sc4c3)sc2c1S(=O)(=O)O`, for which the inhibition was 9% (inactive).

As to `Cc1ccc2nc(-c3ccc4nc(-c5ccc(NC(=O)c6ccccc6)cc5)sc4c3)sc2c1S(=O)(=O)O`, the inhibition was 45% (inactive). To `Cc1ccc2nc(-c3ccc(NC(=O)c4ccc(NC(=S)Nc5ccccc5)cc4)cc3)sc2c1S(=O)(=O)O` belongs -13% (inactive). In the case of `Cc1ccc2nc(-c3ccc4nc(-c5ccc(NC(=O)c6ccc(CNC(=O)OCC7c8ccccc8-c8ccccc87)cc6)cc5)sc4c3)sc2c1S(=O)(=O)O` it was 48% (inactive). In the case of `Cc1ccc2nc(-c3ccc(NC(=O)c4ccc(NC(=O)Nc5ccccc5)cc4)cc3)sc2c1S(=O)(=O)O` it was -64% (inactive); in that of `Cc1ccc2nc(-c3ccc4nc(-c5ccc(NC(=O)c6cc(C(F)(F)F)ccc6F)cc5)sc4c3)sc2c1S(=O)(=O)O`, 39% (inactive); in that of `Cc1ccc2nc(-c3ccc4nc(-c5ccc(NS(=O)(=O)c6ccc(C(F)(F)F)cc6)cc5)sc4c3)sc2c1S(=O)(=O)O`, -7% (inactive). Consider `Cc1ccc2nc(-c3ccc4nc(-c5ccc(NC(=O)c6ccc(F)cc6)cc5)sc4c3)sc2c1S(=O)(=O)O`, for which the inhibition was 50%. In the case of `Cc1ccc2nc(-c3ccc4nc(-c5ccc(NC(=O)c6cc(F)cc(C(F)(F)F)c6)cc5)sc4c3)sc2c1S(=O)(=O)O` it was 51%; in that of `CCOc1ccc2c(NNC(=O)c3cnccn3)c3c(nc2c1)CCCC3`, 81%. To `Cc1ccc2nc(-c3ccc4nc(-c5ccc(NC(=O)c6ccc(C(F)(F)F)cc6)cc5)sc4c3)sc2c1S(=O)(=O)O` belongs 44% (inactive). To `Cc1ccc2nc(-c3ccc4nc(-c5ccc(NCc6ccccc6)cc5)sc4c3)sc2c1S(=O)(=O)O` belongs -64% (inactive); to `Cc1ccc2nc(-c3ccc4nc(-c5ccc(NC(=O)c6cc(F)ccc6C(F)(F)F)cc5)sc4c3)sc2c1S(=O)(=O)O`, 61%.
